Drawing on ChEMBL document CHEMBL3792300, “Tuning Side Arm Electronics in Unsymmetrical Cyclotriazadisulfonamide (CADA) Endoplasmic Reticulum (ER) Translocation Inhibitors to Improve their Human Cluster of Differentiation 4 (CD4) Receptor Down-Modulating Potencies” (J Med Chem, 2016), this text covers IC50, CC50 and Activity for 2 compounds.

SMILES strings stand for the structures.

Data set [1] in a line: Binding affinity to human CD4 signal peptide expressed in CHO cells assessed as down-modulation of YFP-fused CD4 expression after 24 hrs by flow cytometric analysis. The class given is cell-based. The gist of the method:
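CHO cells stably expressing human CD4 fused C-terminally to YFP, treated 24 h at 37 °C with 1:5 serial dilutions. Washed, fixed in 1% formaldehyde, flow cytometry with 488 nm excitation and YFP in FL-1. YFP median fluorescence as % of untreated cells after subtracting non-transfected background. IC50 = 50% decrease; mean ± SD, n ≥ 3.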

The subject of the next data set is MT4. Description: Cytotoxicity against human MT4 cells after 48 hrs by MTS/PES method. The class given is cell-based. The following applies: mt4, 48 h. The gist of the method:
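MT-4 cells at 10⁴ per well in DMEM with 10% FBS and 10 mM HEPES, incubated with compounds 48 h at 37 °C. Viability by MTS/PES; CC50 taken as the concentration reducing viability by 50%.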

The test system of another data set is CHO. The data set is described as follows: Binding affinity to human CD4 signal peptide expressed in CHO cells assessed as down-modulation of YFP-fused CD4 expression at 50 uM after 24 hrs by flow cytometric analysis. The class given is cell-based. In a few lines:
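Stably CD4-YFP-expressing CHO cells, 24 h at 37 °C, 50 μM as the highest concentration tested. Washed, fixed in 1% formaldehyde, YFP read by flow cytometry (488 nm, FL-1). Median fluorescence versus untreated cells, background of non-transfected cells subtracted. Given as % CD4 down-modulation at 50 μM.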
For orientation: In flow cytometry, cells or beads pass a laser one at a time.

Data set [2] has as its system Human immunodeficiency virus 1. Description: Antiviral activity against CXCR4 using HIV-1 NL4.3 infected in human MT4 cells assessed as reduction of viral replication preincubated for 15 mins with cells followed by viral infection measured after 4 days by MTS/PES method. The class given is functional, organism-based. The following applies: Human immunodeficiency virus 1, NL4.3, MT4. The gist of the method: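 MT-4 T cells at 3.75×10⁵ cells/mL in RPMI 1640 with 10% FBS and 2 mM L-glutamine, exposed to compounds for 15 min, then infected with HIV-1 NL4.3 (30 pg/well) at 37 °C. After 4 days, viability by MTS/PES absorbance at 490 and 700 nm, used to derive IC50 for viral replication. Mean ± SD, n = 2 or 3.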

With `C=C1CNCCCN(Cc2ccccc2)CCCN(S(=O)(=O)c2ccc(C)cc2)C1`, the concentration for half-maximal inhibition (IC50) (commonly the concentration that inhibits the measured activity by half) in data set [1] was more than 50 µM. Moreover, the CC50 (in general, the concentration at which the toxic effect on the cells reaches its halfway point) in the data set with MT4 was more than 150 µM. Moreover, the Activity with CHO was found to be 20%.
As for `C=C1CN(C(=O)c2ccc([N+](=O)[O-])cc2)CCCN(Cc2ccccc2)CCCN(S(=O)(=O)c2ccc(C)cc2)C1`, the IC50 in data set [1] and in data set [2] was more than 50 µM in each case. Further, in the data set on MT4, the 50% cytotoxic concentration (CC50) is more than 150 µM. Also, the Activity in the data set on CHO turned out to be 39%.
